Measurements published in ChEMBL document CHEMBL4699593, “Identification of 2,4-Disubstituted Imidazopyridines as Hemozoin Formation Inhibitors with Fast-Killing Kinetics and In Vivo Efficacy in the Plasmodium falciparum NSG Mouse Model” (J Med Chem, 2020).
Values after ≈ are worked out from the molar mass of the structure shown.

What was measured:
[1] = Dissociation constant, pKa of compound; type: physicochemical
[2] = test system: Plasmodium falciparum; assay: Antiplasmodial activity against multidrug-sensitive asexual blood stage Plasmodium falciparum NF54 strain assessed as reduction in parasite growth after 72 hrs by NBT reagent based LDH assay; type: functional, organism-based; settings: NF54, 72 h
[3] = test system: Plasmodium falciparum; assay: Antiplasmodial activity against multidrug-resistant asexual blood stage Plasmodium falciparum K1 strain assessed as reduction in parasite growth after 72 hrs by NBT reagent based LDH assay; type: functional, organism-based; settings: K1, 72 h
Method in brief: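 Asexual blood-stage K1 (multidrug-resistant) parasites were read out by the parasite lactate dehydrogenase (pLDH) assay. […] Most individual values varied less than 2× (maximum 3×).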

[4] = Aqueous solubility of compound in phosphate buffer saline at pH 6.5 incubated for 20 hrs under shaking condition by shake-flask method based HPLC-DAD analysis; type: physicochemical; settings: phosphate buffered saline
Method in brief: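 Equilibrium aqueous solubility was measured at pH 6.5 using a miniaturized shake-flask method.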

[5] = test system: Hemozoin; assay: Inhibition of beta-hematin formation assessed as reduction in hemozoin formation incubated for 5 hrs by NP40 detergent-mediated assay
Method in brief: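 Synthetic hemozoin (β-hematin) formation is driven by the detergent Nonidet P-40. Pyridine is then added to detect unreacted hematin. IC50 is derived from this read-out.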

[6] = test system: CHO; assay: Cytotoxicity against CHO cells assessed as reduction in cell viability by MTT assay; type: cell-based, Cricetulus griseus; settings: chinese hamster
Method in brief: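 Cytotoxicity was measured in Chinese hamster ovary (CHO) cells and reported as CC50. The selectivity index is CC50 divided by NF54 IC50.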

[7] = Selectivity index, ratio of CC50 for cytotoxicity against CHO cells assessed as reduction in cell viability to IC50 for antiplasmodial activity against multidrug-sensitive Plasmodium falciparum NF54 assessed as reduction in parasite growth; type: toxicity, cell-based; settings: hamster, read-out: Ratio CC50/IC50
[8] = Cmax in Balb/C mouse at 2 mg/kg, iv by LC-MS/MS analysis; type: ADME, organism-based; design: route intravenous, dose 2 mg/kg; settings: in vivo
Method in brief: (§1)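 Healthy Balb/c mice dosed i.v. or orally. Parameters come from non-compartmental analysis of compound concentration over time. […] Clearance is blood clearance (CL_b).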

[9] = Cmax in Balb/C mouse at 20 mg/kg, po by LC-MS/MS analysis; type: ADME, organism-based; design: route oral, dose 20 mg/kg; settings: in vivo; method in brief: as §1
[10] = Tmax in Balb/C mouse at 20 mg/kg, po by LC-MS/MS analysis; type: ADME, organism-based; settings: in vivo
Method in brief: (§2)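 Healthy Balb/c mice were given the compound i.v. or orally. Parameters come from non-compartmental analysis: AUC from 0 h to t_last, blood clearance, volume at steady state, terminal half-life, Tmax. Oral bioavailability F is derived from the i.v. and p.o. data.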

[11] = Terminal half life in Balb/C mouse at 2 mg/kg, iv by LC-MS/MS analysis; type: ADME, organism-based; settings: in vivo, read-out: beta t1/2 (converted); method in brief: as §2
[12] = Terminal half life in Balb/C mouse at 20 mg/kg, po by LC-MS/MS analysis; type: ADME, organism-based; settings: in vivo, read-out: beta t1/2 (converted); method in brief: as §2
[13] = Clearance in Balb/C mouse blood at 2 mg/kg, iv by LC-MS/MS analysis; type: ADME, organism-based; settings: whole blood; method in brief: as §1
[14] = Volume of distribution at steady state in Balb/C mouse at 2 mg/kg, iv by LC-MS/MS analysis; type: ADME, organism-based; settings: in vivo, read-out: Vdss; method in brief: as §2
[15] = AUC (0 to t) in Balb/C mouse at 2 mg/kg, iv by LC-MS/MS analysis; type: ADME, organism-based; design: dose 2 mg/kg; settings: in vivo; method in brief: as §1
[16] = AUC (0 to t) in Balb/C mouse at 20 mg/kg, po by LC-MS/MS analysis; type: ADME, organism-based; design: dose 20 mg/kg; settings: in vivo; method in brief: as §1
[17] = Oral bioavailability in Balb/C mouse at 20 mg/kg by LC-MS/MS analysis; type: ADME, organism-based; settings: in vivo; method in brief: as §2
[18] = Ratio of unbound average drug concentration in Balb/c mouse at 20 mg/kg, po measured at 24 hrs to IC50 for antiplasmodial activity against multidrug-sensitive Plasmodium falciparum NF54 asexual blood stage assessed as reduction in parasite growth after 72 hrs by LDH assay; type: organism-based; settings: in vivo
[19] = Intrinsic clearance in Balb/c mouse at 20 mg/kg, po by LC-MS/MS analysis; type: ADME, organism-based; settings: in vivo
[20] = Apparent intrinsic clearance in mouse liver microsomes at 0.1 uM in presence of NADPH by LC-MS/MS analysis; type: ADME, Microsome
Method in brief: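 Compound was incubated with mouse liver microsomes for 30 min. Apparent intrinsic clearance (CL_int,app) is reported in μL/min/mg.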

[21] = AUC in Balb/c mouse administered orally; type: ADME; settings: in vivo, po; method in brief: as §1
[22] = target: Voltage-gated inwardly rectifying potassium channel KCNH2 (Homo sapiens, UniProt Q12809); assay: Inhibition of human ERG by patch clamp method
Chain of Voltage-gated inwardly rectifying potassium channel KCNH2 (Q12809 whole entry): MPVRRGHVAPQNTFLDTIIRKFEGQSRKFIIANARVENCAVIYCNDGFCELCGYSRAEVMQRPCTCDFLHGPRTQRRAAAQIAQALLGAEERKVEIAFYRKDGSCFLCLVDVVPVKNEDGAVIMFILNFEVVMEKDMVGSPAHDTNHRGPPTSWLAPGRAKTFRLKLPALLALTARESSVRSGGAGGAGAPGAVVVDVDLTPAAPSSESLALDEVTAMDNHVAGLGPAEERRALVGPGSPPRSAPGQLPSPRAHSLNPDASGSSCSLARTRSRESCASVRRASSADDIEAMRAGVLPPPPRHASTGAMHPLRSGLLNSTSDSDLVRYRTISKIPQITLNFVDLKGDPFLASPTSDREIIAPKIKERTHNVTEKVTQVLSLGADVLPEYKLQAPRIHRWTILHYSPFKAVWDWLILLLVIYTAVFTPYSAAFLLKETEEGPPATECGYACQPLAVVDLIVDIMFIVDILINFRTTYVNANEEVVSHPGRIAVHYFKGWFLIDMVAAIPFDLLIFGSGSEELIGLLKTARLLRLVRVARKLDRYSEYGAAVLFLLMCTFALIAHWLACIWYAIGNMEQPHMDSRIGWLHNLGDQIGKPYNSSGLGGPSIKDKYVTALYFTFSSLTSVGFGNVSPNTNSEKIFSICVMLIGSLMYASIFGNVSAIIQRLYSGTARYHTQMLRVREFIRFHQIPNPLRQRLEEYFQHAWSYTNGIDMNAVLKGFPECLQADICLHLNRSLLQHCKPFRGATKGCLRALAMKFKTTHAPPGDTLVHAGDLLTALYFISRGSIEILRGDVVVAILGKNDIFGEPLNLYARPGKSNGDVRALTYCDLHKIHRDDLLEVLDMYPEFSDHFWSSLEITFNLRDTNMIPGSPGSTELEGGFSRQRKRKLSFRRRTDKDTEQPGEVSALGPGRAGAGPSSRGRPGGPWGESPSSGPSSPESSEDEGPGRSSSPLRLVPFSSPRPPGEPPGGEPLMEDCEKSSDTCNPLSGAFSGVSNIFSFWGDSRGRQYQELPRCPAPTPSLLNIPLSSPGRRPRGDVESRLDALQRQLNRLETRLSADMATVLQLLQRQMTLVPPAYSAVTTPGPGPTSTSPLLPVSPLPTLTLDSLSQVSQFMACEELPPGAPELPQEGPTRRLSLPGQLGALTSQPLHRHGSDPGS

In the case of `Fc1cc(F)cc(-c2nc3c(N4CCC(N5CCOCC5)CC4)nccc3[nH]2)c1`, the pKa [1] is reported as 7.4.
In the case of `CN1CCN(CC2CCN(c3nncc4[nH]c(-c5cc(F)cc(F)c5)nc34)CC2)CC1`, the IC50 [2] is reported as 580 nM, the IC50 [3] is reported as 2900 nM and the solubility thermodynamic at 20 h [4] is reported as 190 µM (≈ 81.2 µg/mL). For the same compound, the IC50 [5] was 25000 nM.
Compound `CN1CCN(CC2CCN(c3nc(C#N)cc4[nH]c(-c5cc(F)cc(F)c5)nc34)CC2)CC1` has an IC50 [2] of 77 nM, an IC50 [3] of 49 nM and a solubility thermodynamic at 20 h [4] of less than 5 µM. The IC50 [5] was 8500 nM.
In the case of `Fc1cc(F)cc(-c2cc3c(N4CCC(N5CCOCC5)CC4)nccc3[nH]2)c1`, the pKa [1] is reported as 8.2.
Work on `CN1CCC(N2CCN(c3nccc4[nH]c(-c5ccc(F)c(F)c5)nc34)CC2)CC1` yielded an IC50 [2] of 71 nM, an IC50 [3] of 260 nM and a solubility thermodynamic at 20 h [4] of 200 µM (≈ 82.5 µg/mL). It also gave a CC50 [6] of 33000 nM, a selectivity ratio [7] of 460 and a Cmax [8] of 1700 nM. For the same compound, the Cmax [9] was 1100 nM, the Tmax [10] was 2.3 h and the half-life [11] was 8.2 h. The half-life [12] was 10.8 h, the clearance [13] was 11.4 mL/min/kg and the Vd [14] was 4.3 L/kg. It also gave an AUCt [15] of 6.77 µM·h, an AUCt [16] of 6.63 µM·h and a bioavailability [17] of 11%. For the same compound, the Ratio [18] was 0.9 and the CL [19] was 54 mL/min/kg.
`CN1CCC(N2CCN(c3nccc4[nH]c(-c5ccc(F)c(F)c5)nc34)CC(F)(F)C2)CC1` gave an IC50 [2] of 59 nM, an IC50 [3] of 160 nM and a solubility thermodynamic at 20 h [4] of 180 µM (≈ 83.2 µg/mL). The CC50 [6] was 33000 nM and the CLH [20] was 33 µL/min/mg.
`CS(=O)(=O)c1ccc(-c2cnc(N)c(-c3ccc(C(F)(F)F)nc3)c2)cc1` [MMV-048] showed an AUC [21] of 465 µM·h.
Work on `CN1CCN(C2CCN(c3nccc4[nH]c(-c5cc(F)cc(F)c5)nc34)CC2)CC1` yielded an IC50 [2] of 50 nM, an IC50 [3] of 170 nM and a solubility thermodynamic at 20 h [4] of 200 µM (≈ 82.5 µg/mL). The CC50 [6] was 30000 nM, the IC50 [22] was greater than 30000 nM and the Cmax [8] was 300 nM. For the same compound, the Cmax [9] was 1500 nM, the Tmax [10] was 1.5 h and the half-life [11] was 12.6 h. It also gave a half-life [12] of 9.8 h, a clearance [13] of 34.8 mL/min/kg and a Vd [14] of 30 L/kg. The AUCt [15] was 1.95 µM·h, the AUCt [16] was 11.8 µM·h and the bioavailability [17] was 61%. The Ratio [18] was 2.5.
